The chains are these.
B1: tRNA (parent)
chain: GUUCCGUUGGCGUAAUGGUAACGCGUCUCCCUCCUAAGGAGAAGACUGCGGGUUCGAGUCCCGUACGGAACG

This note sets out measurements from the RNAGym collection of RNA variant scans (doi:10.1126/science.aae0568).

Fewer inactive variants are shown than the library holds.

The variants in the data set derive from B1. Briefly: yeast fitness relative to wild type (ratio to wild type); higher = fitter; tRNA-Arg(CCU), competitive growth, 37 C, YPD. The method, boiled down:
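The tRNA-Arg(CCU) gene variants were made by chemical synthesis with a 3% per-site mutation rate at 69 sites and inserted at the native genomic locus of Saccharomyces cerevisiae. After pooling, the strains were competed in YPD at 37°C for 24 hours in six parallel replicates. Gene amplicons from the start population and each end population were read by 100-nucleotide paired-end sequencing, and Darwinian fitness relative to wild type was taken from genotype frequency changes. Genotypes needed ≥ 100 starting reads, and estimates < 0.5 were set to 0.5.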
On to G23A C29G C30G C49A G56C C61U, for which the yeast fitness turned out to be 0.702.

With G23C C24A C49A U54C, the yeast fitness is 0.655.

As to G23C C24G C34G, the yeast fitness is not above 0.5.

As to G23A A42G A45U G63C U64C, the yeast fitness was 0.638.

In the case of G23A C30G A69U, the yeast fitness was not above 0.5.

With G23A C62A, the yeast fitness turned out to be 0.516.

Consider C22U G25A G41C U54G C61U, for which the yeast fitness was not above 0.5.

In the case of C22U G25A A36G G51A C66U, the yeast fitness is not above 0.5.

Take G23A C27U C34U A45C: the yeast fitness is not above 0.5.

C22U G51C G67A: the yeast fitness worked out at 0.604.

For C22U U47C G51C, the yeast fitness is 0.54.

Regarding C22U G38C, the yeast fitness worked out at 0.747.

As to G23A U35G A70C, the yeast fitness is not above 0.5.

For the variant G23A C27U C60G, the yeast fitness stood at 0.525.

As to G23A C30A A37G, the yeast fitness is not above 0.5.

As for G23A C55U, the yeast fitness was found to be 0.625.

G23A A37G G68A: the yeast fitness was 0.682.

For the variant G23A C29U C30A, the yeast fitness turned out to be 0.565.

With G23A A40C U53C, the yeast fitness was not above 0.5.

G23C A37U G41A G63A: the yeast fitness turned out to be 0.558.

As to G23A C29U C31U A42G C61A, the yeast fitness is not above 0.5.

For the variant G23A A40U C49U C60A G63A, the yeast fitness is not above 0.5.

On to G23A G44C C61G, for which the yeast fitness is not above 0.5.

G23C A40G: the yeast fitness is 0.639.

As for G23A G41C, the yeast fitness is 0.803.

Regarding G23A C31U G48C C55G A69U, the yeast fitness is not above 0.5.

Consider G23A A43C, for which the yeast fitness is 0.826.

As for G23A A43U, the yeast fitness is 0.699.

G23A A43G: the yeast fitness was determined as 0.684.

As to C22U U32A C34U C66U, the yeast fitness was not above 0.5.

As for G23A G25A, the yeast fitness turned out to be 0.958.

Regarding G23A A45G A69C, the yeast fitness was 0.507.

With G23A U28A C30U A40U G52C G67A, the yeast fitness worked out at 0.63.

In the case of G23A C31U C33G, the yeast fitness was 0.523.

With G23A G63C, the yeast fitness was determined as 0.613.

As for G23C A42C U47A C49G A69U A70U, the yeast fitness was not above 0.5.

Consider G23A C30U G48A C55A, for which the yeast fitness is not above 0.5.

Consider G23C A42C, for which the yeast fitness turned out to be 0.721.

In the case of C22U U32A, the yeast fitness is 0.733.

For G23C C24G G63C A65U, the yeast fitness is not above 0.5.

In the case of C22U G41A, the yeast fitness was determined as 0.706.

On to C22U U32G C34U A40G A42G C66U, for which the yeast fitness is 0.561.

On to G23C C24A C30G A37C A45U G68C, for which the yeast fitness is not above 0.5.

As for G23A C33G, the yeast fitness is not above 0.5.

For the variant G23A C33U, the yeast fitness was determined as 0.547.

With C22U G38C G41C A65G, the yeast fitness is not above 0.5.

Regarding G23C C24A A57G G68A, the yeast fitness is not above 0.5.

With C22U U28C C29G C33A C60A A70C, the yeast fitness is not above 0.5.

Turning to C22U G58C C62G G63C, the yeast fitness is not above 0.5.

For G23A C24U G38C A70C, the yeast fitness is not above 0.5.

With C22U G63C, the yeast fitness amounted to 0.67.

As to G23A C30A, the yeast fitness is 0.792.

Take G23A C31U G56U A65U G68C: the yeast fitness was not above 0.5.

Turning to G23C C24G C34G U64A, the yeast fitness was not above 0.5.

Regarding C22U G25A G48C A57G, the yeast fitness is not above 0.5.

Regarding C22U U47C, the yeast fitness was found to be 0.857.

Take C22U U47A: the yeast fitness was 0.77.

For G23A U26A C30U A40U G44A U59A, the yeast fitness was not above 0.5.

As to C22U U59A, the yeast fitness is 0.705.

For G23C C27A A45G G51C G68A, the yeast fitness was found to be 0.701.

On to G23C C27G C31A A45U G67A, for which the yeast fitness was not above 0.5.

C22U G67U: the yeast fitness came to 0.808.

For the variant C22U G67A, the yeast fitness was 0.78.

G23A G25C C46G G48A C66A: the yeast fitness is not above 0.5.

Take G23C A42C U47A C49G: the yeast fitness was not above 0.5.

Take C22U U54C C55A A65G C66U: the yeast fitness is not above 0.5.

As to G23A U47A G58C, the yeast fitness came out at 0.596.

G23C A42U A43G: the yeast fitness was not above 0.5.

Turning to G23C A57G G63C A65U, the yeast fitness was not above 0.5.

For the variant G23A G39C A40G, the yeast fitness is not above 0.5.

Consider C22U G25A G41A C46A A69C, for which the yeast fitness stood at 0.599.

In the case of G23A C30U C33A G41C A42U A43G, the yeast fitness is not above 0.5.

G23A C33G C46G C66A: the yeast fitness was found to be 0.529.

C22U G52A C60G: the yeast fitness was found to be 0.503.

Take C22U G23C C55U C60G A70C: the yeast fitness was not above 0.5.

Take G23A C27A U54A G56A C66G: the yeast fitness is not above 0.5.

For G23A C60G G67A, the yeast fitness was not above 0.5.

With G23A A36G, the yeast fitness came out at 0.668.

On to G23A C27G C29U G56A, for which the yeast fitness was not above 0.5.

As to G23C A70C, the yeast fitness is 0.73.

For G23A A43G U64C, the yeast fitness was not above 0.5.

As to G23A A37C C49U C62U A70G, the yeast fitness was not above 0.5.

For C22U U28C, the yeast fitness is 0.736.

Take C22U U26A C49U A65U: the yeast fitness is not above 0.5.

Consider G23A A36G A69C, for which the yeast fitness worked out at 0.708.

With G23A G25A A40U C61U, the yeast fitness was not above 0.5.

For the variant G23A C24G U32G, the yeast fitness came out at 0.609.

With C22U G38A C55U G68C, the yeast fitness is not above 0.5.

In the case of G23C C24U A36G A57U G63A, the yeast fitness is not above 0.5.

For the variant C22U G48A, the yeast fitness amounted to 0.89.

For C22U U54G A65G G68U A70C, the yeast fitness is not above 0.5.

In the case of G23A A42C C60U C61G, the yeast fitness is not above 0.5.

Turning to C22U G25A A42C C49G U59A A65U, the yeast fitness was not above 0.5.

As to G23C C27G A45G G52A C66A, the yeast fitness is 0.634.

With G23A C30A C46G, the yeast fitness stood at 0.706.

Regarding G23A C30U C55A, the yeast fitness worked out at 0.573.

With G23A U59C G68A, the yeast fitness is not above 0.5.

In the case of G23C C24A C30G A40U U47A G51C G63A C66A A69U, the yeast fitness turned out to be 0.54.

Turning to C22U G41A A65C, the yeast fitness is not above 0.5.

Take C22U U32G C34U A40G C49U C66U: the yeast fitness came to 0.552.

For C22U U32C A65C, the yeast fitness turned out to be 0.701.

Turning to G23C C27A G56A A57U A69U, the yeast fitness was not above 0.5.

G23C A43U G56A: the yeast fitness came out at 0.628.

With G23A G38A G41C G50C C55G, the yeast fitness came to 0.696.

On to C22U G25A C33U A42C, for which the yeast fitness is not above 0.5.

Regarding G23A C30U C55A G68C, the yeast fitness was not above 0.5.

With C22U G52C C55U A65U, the yeast fitness is not above 0.5.

Regarding G23C A42G G67A, the yeast fitness is not above 0.5.

For G23A U28C C30A, the yeast fitness was not above 0.5.

Consider C22U G39A, for which the yeast fitness was determined as 0.693.

With C22U G39C, the yeast fitness stood at 0.731.

Consider C22U U28G A45G, for which the yeast fitness was not above 0.5.

For G23A C29U A45U, the yeast fitness stood at 0.967.

G23A C30A A43U: the yeast fitness was not above 0.5.

Regarding C22U G51C C61G, the yeast fitness turned out to be 0.556.

Consider G23A C31A, for which the yeast fitness came out at 0.644.

Take G23A C29G C55A: the yeast fitness amounted to 0.536.

C22U G50A G56A: the yeast fitness is 0.793.

In the case of G23A G52A G63A, the yeast fitness was not above 0.5.

As for C22U G41A A69C, the yeast fitness was not above 0.5.

On to C22U U35C C49U, for which the yeast fitness was not above 0.5.

Consider C22U G48A U54C, for which the yeast fitness turned out to be 0.601.

For G23A C34G, the yeast fitness turned out to be 0.582.

In the case of G23C A37U U47C C60G C66U, the yeast fitness was not above 0.5.

In the case of G23A C55U G58A, the yeast fitness was not above 0.5.

In the case of C22U G44A, the yeast fitness turned out to be 0.865.

For the variant G23A A70C, the yeast fitness came out at 0.74.

Consider C22U U47C C62U, for which the yeast fitness was 0.667.

Consider G23A U26G C61U A69C, for which the yeast fitness amounted to 0.793.

In the case of G23A A43U G50A U54G G68C, the yeast fitness was not above 0.5.

C22U G52A C55A C66U: the yeast fitness was determined as 0.526.

As for G23A A57C A65U, the yeast fitness is not above 0.5.

Consider G23A C33G U35G C60A C62U, for which the yeast fitness is not above 0.5.

As to C22U G48A G56A C60U, the yeast fitness is not above 0.5.

For G23A G56C, the yeast fitness turned out to be 0.65.

Regarding G23A G56A, the yeast fitness is 0.924.

For the variant G23A C34A G52C G63C, the yeast fitness was not above 0.5.

As to G23A G38A A69C, the yeast fitness is not above 0.5.

G23A C27U A69G: the yeast fitness was not above 0.5.

In the case of C22U U47G U59A, the yeast fitness is not above 0.5.

For the variant G23A C31A G50C C55G, the yeast fitness came to 0.548.

Regarding G23C A45G, the yeast fitness is 0.773.

In the case of G23C A45C, the yeast fitness was 0.554.

Turning to G23A A40U, the yeast fitness was found to be 0.842.

Consider G23A C46G, for which the yeast fitness is 0.683.

As to C22U G52A, the yeast fitness is 0.675.

Regarding G23A A36U G39C G50A, the yeast fitness was not above 0.5.

Turning to C22U G56C C60A C62G, the yeast fitness was found to be 0.523.

Consider G23A C30U U35G A45U A57C, for which the yeast fitness was determined as 0.533.

Consider C22U U26A C29U G52C, for which the yeast fitness turned out to be 0.624.

As for G23A C29G G68C, the yeast fitness is not above 0.5.

Regarding G23A C55U G63C, the yeast fitness was not above 0.5.

On to G23A C29G A45U C46U C60G C61U A69G, for which the yeast fitness is not above 0.5.

Consider G23A C30G C33G A36U C46G C55G C61U, for which the yeast fitness stood at 0.567.

As for C22U U35C A37U G50C C66U, the yeast fitness is 0.569.

Take C22U G44C G63A: the yeast fitness is not above 0.5.

For G23A C29U C30A C46G, the yeast fitness was not above 0.5.

With C22U U64C, the yeast fitness came out at 0.977.

For the variant C22U U28A A37U C61U, the yeast fitness turned out to be 0.552.

For the variant G23A C30G C33G A36U C46G C55G, the yeast fitness came out at 0.589.

As for G23A C30G C55U G63A, the yeast fitness was found to be 0.582.

As for G23A G38C A40C A43C, the yeast fitness was not above 0.5.

In the case of G23A C30U U54C, the yeast fitness came out at 0.528.

For G23A C33G C49A U54G A65G, the yeast fitness was 0.617.

With G23A U35G G58A, the yeast fitness is not above 0.5.

As to G23A C46U U59C, the yeast fitness came to 0.587.

On to G23A C27U C34U A45C A65C, for which the yeast fitness was determined as 0.532.
